Measured values from ChEMBL document CHEMBL1153527, “Discovery of a novel series of quinolone and naphthyridine derivatives as potential topoisomerase I inhibitors by scaffold modification” (J Med Chem, 2009).
In brackets after ≈: the same amount, converted by molar mass. Activity calls are given as the source filed them. The rule behind the calls is not given here.

Tests used:
HT-29 [1] = assay: Cell cycle distribution in human HT-29 cells assessed as accumulation at S phase upto 10 uM by flow cytometry; format: functional
Outline: (§1)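 HT-29 cells were exposed to vehicle or 1, 5 or 10 μM compound for 6, 12, 24 or 48 h. Floating and attached cells were collected, fixed in 70% ethanol and treated with 0.1% Triton X-100. They were stained with PI at 50 μg/mL plus RNaseA at 50 μg/mL for 30 min at room temperature in the dark. FL2 DNA content was read on 10000 cells by flow cytometry. The sub-G1 fraction was taken as apoptotic.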

HT-29 [2] = assay: Induction of apoptosis in human HT-29 cells assessed as increase in accumulation at sub-G1 phase at 1 uM after 48 hrs by flow cytometry; format: functional; outline: as §1
HT-29 [3] = assay: Induction of apoptosis in human HT-29 cells assessed as decrease in accumulation at G0/G1 phase at 1 uM after 48 hrs by flow cytometry; format: functional, cell-based; outline: as §1
HT-29 [4] = assay: Induction of apoptosis in human HT-29 cells assessed as morphological changes at 0.25 ug/mL after 24 hrs by immunostaining; format: functional, cell-based
Outline: (§2)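 SKOV3 and HT-29 cells were treated with 0.25 or 5 μg/mL for 24 h. Cell morphology was assessed by microscopy after fixation in 4% formaldehyde and Hoechst 33342 staining (10 μg/mL), against an untreated control.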

SK-OV-3 [5] = assay: Induction of apoptosis in human SKOV3 cells assessed as morphological changes at 0.25 ug/mL after 24 hrs by immunostaining; format: functional, cell-based; outline: as §2
HT-29 [6] = assay: Induction of apoptosis in human HT-29 cells assessed as morphological changes at 5 ug/mL after 24 hrs by immunostaining; format: functional, cell-based; outline: as §2
SK-OV-3 [7] = assay: Induction of apoptosis in human SKOV3 cells assessed as morphological changes at 5 ug/mL after 24 hrs by immunostaining; format: functional, cell-based; outline: as §2
SK-OV-3 [8] = assay: Induction of apoptosis in human SKOV3 cells assessed as apoptotic cells at 10 ug/mL after 24 hrs by annexin V/propidium iodide-based flow cytometry; format: functional
Outline: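 SKOV-3 or HT-29 cells (1-5 × 10^6 cells/mL) were incubated with 0, 5 or 10 μg/mL compound for 24 h. They were then washed and stained with EGFP-Annexin V/PI and analysed immediately by flow cytometry. Annexin V+/PI− cells were scored as apoptotic; PI-permeant cells were scored as necrotic.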

HT-29 [9] = assay: Antitumor activity against human HT-29 cells xenografted in athymic BALB/c nude mouse at 150 mg/kg, ip for 10 days measured after 30 days relative to placebo control; format: functional; details: route intraperitoneal
Outline: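 Female athymic BALB/c nude mice (35-40 days old, 18-22 g). HT-29 tumours first grown from 1 × 10^7 cells injected s.c. in the axillary fossa, then excised and transplanted. Treatment started at 100-300 mm3. Groups of n=6 were dosed i.p. daily in 400 μL: saline for 10 days, 5 mg/kg for 2 days, or 75/150 mg/kg for 10 days. Caliper volume was V=1/2·a·b². Values are relative to start volume, compared with placebo by Student's t test, and mice were killed on day 30.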

Mus musculus = assay: Toxicity in athymic BALB/c nude mouse xenografted with human HT-29 cells assessed as change in body weight at 75 mg/kg, ip for 10 days measured after 30 days; format: organism-based; set-up: dose 75 mg/kg, route intraperitoneal; details: in vivo, 720 h
Outline: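 Nude mouse HT-29 xenograft model as above: female athymic BALB/c, 18-22 g, n=6 per group. Dosing was i.p. daily in 400 μL for 10 consecutive days at 75 or 150 mg/kg, with saline controls. Body weight and tumour volume were recorded every 4 days, and the study ended on day 30. Weights were compared with controls by Student's t test.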

[10] = Cytotoxicity against estrogen receptor-negative human […] cells expressing p53 mutant after 48 hrs by SRB assay; format: functional, cell-based
Outline: (§3)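 Cell lines came from CCRC, Taiwan. Cells were seeded at about 5 × 10^3 per well and left overnight. They were then given serum-free medium containing 0-10 μM compound (0.08-10 μM serial dilutions) for 48 h at 37 °C. Cells were fixed with TCA (10% final), stained with SRB (0.4% final), and the dye was dissolved in 10 mM Tris with A515 read. IC50 was taken from a fitted log concentration-response curve.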

HepG2 = assay: Cytotoxicity against human HepG2 cells expressing wild type p53 after 48 hrs by SRB assay; format: functional, cell-based; details: HepG2, 48 h; outline: as §3
KB = assay: Cytotoxicity against human KB cells after 48 hrs by MTT assay; format: functional, cell-based
A2780 = assay: Cytotoxicity against human A2780 cells after 48 hrs by MTT assay; format: functional, cell-based; details: A2780, 48 h
HT-29 [11] = assay: Cytotoxicity against human HT-29 cells expressing p53 mutant after 48 hrs by SRB assay; format: functional, cell-based; details: HT-29, 48 h; outline: as §3
PC-3 = assay: Cytotoxicity against p53-deficient human PC3 cells after 48 hrs by SRB assay; format: functional, cell-based; details: PC-3, 48 h; outline: as §3
U-937 = assay: Cytotoxicity against human U937 cells expressing p53 mutant after 48 hrs by SRB assay; format: functional, cell-based; details: U-937, 48 h
[12] = Solubility in assay condition at 50 uM; format: physicochemical
HT-29 [13] = assay: Cytotoxicity against human HT-29 cells after 48 hrs by MTT assay; format: functional, cell-based; details: HT-29, 48 h
Outline: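 Cells were seeded at about 5 × 10^3 per well, then given serum-free medium containing 0-10 μM test compound for 48 h at 37 °C. MTT was added at 0.5 mg/mL final for 4 h at 37 °C. Formazan was dissolved in DMSO and OD570 read. IC50 values (50% cell death) came from a fitted log concentration-response curve.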

solubility [12]: Insoluble
SMILES: CCn1cc(-c2nc3ccc([N+](=O)[O-])cc3o2)c(=O)c2cc(F)c(N3CCNC(C)C3)c(F)c21 (stereo not drawn)
Activity (HT-29 [1]): 5% | Activity (HT-29 [2]): 35.5% | Activity (HT-29 [3]): Active | Activity (HT-29 [4]): Active | Activity (SK-OV-3 [5]): Active | Activity (HT-29 [6]): Active | Activity (SK-OV-3 [7]): Active | Activity (SK-OV-3 [8]): 13.6% | Activity (HT-29 [9]): 65% | Activity (Mus musculus): Non-toxic | GI50 [10]: 0.7 µM | IC50 [10]: 3.1 µM | GI50 (HepG2): 2.8 µM | IC50 (HepG2): 4.5 µM | IC50 (KB): 0.6 µM | IC50 (A2780): 0.2 µM | GI50 (HT-29 [11]): 1 µM | IC50 (HT-29 [11]): 5.5 µM | GI50 (PC-3): 3.3 µM | IC50 (PC-3): 4.2 µM | IC50 (U-937): 1.4 µM | IC50 (HT-29 [13]): 0.37 µg/mL (≈ 0.788 µM)
